≈ marks a conversion by molar mass, not a printed value.
Tests used:
[1] = Activity of Beta-lactamase GES-6 K104, S170 mutant
Method in brief: (§1)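 Purified GES enzymes, released by mild sonication in 20 mM Tris pH 8.0, then Q-Sepharose and S-Sepharose chromatography, >95% pure by SDS-PAGE, in 50 mM KPi pH 7.6. Protein measured by Bradford. β-Lactam substrates hydrolysed at various concentrations, 25°C, in 50 mM NaCl, 50 mM MOPS pH 7.0.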

[2] = Activity of Beta-lactamase GES-2 E104, N170 mutant; method in brief: as §1
[3] = Ratio of Kcat to Km for Beta-lactamase GES-1 E104, G170 mutant; method in brief: as §1
Escherichia coli [4] = test: Antimicrobial activity against Escherichia coli DH5[alpha] transformed with pAC-ges1 plasmid encoding Beta-lactamase GES-1 E104, G170 mutant by Etest method; format: functional
[5] = Activity of Beta-lactamase GES-7 K104, G170 mutant; method in brief: as §1
Escherichia coli [6] = test: Antimicrobial activity against Escherichia coli DH5[alpha] transformed with pAC-ges1 plasmid encoding Beta-lactamase GES-13 K104, N170 mutant by Etest method; format: functional
[7] = Activity of Beta-lactamase GES-13 K104, N170 mutant; method in brief: as §1
[8] = Ratio of Kcat to Km for Beta-lactamase GES-13 K104, N170 mutant; method in brief: as §1
Escherichia coli [9] = test: Antimicrobial activity against Escherichia coli DH5[alpha] transformed with pAC-ges1 plasmid encoding Beta-lactamase GES-2 E104, N170 mutant by Etest method; format: functional
Escherichia coli [10] = test: Antimicrobial activity against Escherichia coli DH5[alpha] transformed with pAC-ges1 plasmid encoding Beta-lactamase GES-5 E104, S170 mutant by Etest method; format: functional
[11] = Ratio of Kcat to Km for Beta-lactamase GES-2 E104, N170 mutant; method in brief: as §1
Escherichia coli [12] = test: Antimicrobial activity against Escherichia coli DH5[alpha] transformed with pAC-ges1 plasmid encoding Beta-lactamase GES-7 K104, G170 mutant by Etest method; format: functional
Escherichia coli [13] = test: Antimicrobial activity against Escherichia coli DH5[alpha] transformed with pAC-ges1 plasmid encoding Beta-lactamase GES-6 K104, S170 mutant by Etest method; format: functional
[14] = Ratio of Kcat to Km for Beta-lactamase GES-5 E104, S170 mutant; method in brief: as §1
[15] = Ratio of Kcat to Km for Beta-lactamase GES-6 K104, S170 mutant; method in brief: as §1
[16] = Ratio of Kcat to Km for Beta-lactamase GES-7 K104, G170 mutant; method in brief: as §1
[17] = Activity of Beta-lactamase GES-5 E104, S170 mutant; method in brief: as §1
[18] = Activity of Beta-lactamase GES-1 E104, G170 mutant; method in brief: as §1
Escherichia coli [19] = test: Antimicrobial activity against Escherichia coli DH5[alpha] by Etest method; format: functional
[20] = Inhibition of Beta-lactamase GES-13 K104, N170 mutant preincubated for 5 mins before substrate addition using cephalothin substrate by spectrophotometry
[21] = Inhibition of Beta-lactamase GES-1 E104, G170 mutant preincubated for 5 mins before substrate addition using cephalothin substrate by spectrophotometry
[22] = Inhibition of Beta-lactamase GES-6 K104, S170 mutant preincubated for 5 mins before substrate addition using cephalothin substrate by spectrophotometry
[23] = Inhibition of Beta-lactamase GES-2 E104, N170 mutant preincubated for 5 mins before substrate addition using cephalothin substrate by spectrophotometry
[24] = Inhibition of Beta-lactamase GES-5 E104, S170 mutant preincubated for 5 mins before substrate addition using cephalothin substrate by spectrophotometry
[25] = Inhibition of Beta-lactamase GES-7 K104, G170 mutant preincubated for 5 mins before substrate addition using cephalothin substrate by spectrophotometry
Escherichia coli [26] = test: Antimicrobial activity against Escherichia coli DH5[alpha] transformed with pAC-ges1 plasmid encoding Beta-lactamase GES-2 E104, N170 mutant in presence of at 2 ug/ml clavulanic acid by Etest method; format: functional
Method in brief: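 MIC read by Etest per the manufacturer's instructions. Host was E. coli DH5α carrying the bla_GES gene cloned into the chloramphenicol- and tetracycline-resistant vector pACYC184, with the high-copy plasmid pBC-ges1 as the gene source. The inhibitor was held at a fixed 2 μg/ml.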

Escherichia coli [27] = test: Antimicrobial activity against Escherichia coli DH5[alpha] transformed with pAC-ges1 plasmid encoding Beta-lactamase GES-7 K104, G170 mutant in presence of at 2 ug/ml clavulanic acid by Etest method; format: functional
Escherichia coli [28] = test: Antimicrobial activity against Escherichia coli DH5[alpha] transformed with pAC-ges1 plasmid encoding Beta-lactamase GES-5 E104, S170 mutant in presence of at 2 ug/ml clavulanic acid by Etest method; format: functional
Escherichia coli [29] = test: Antimicrobial activity against Escherichia coli DH5[alpha] transformed with pAC-ges1 plasmid encoding Beta-lactamase GES-1 E104, G170 mutant in presence of at 2 ug/ml clavulanic acid by Etest method; format: functional
Escherichia coli [30] = test: Antimicrobial activity against Escherichia coli DH5[alpha] in presence of at 2 ug/ml clavulanic acid by Etest method; format: functional
Escherichia coli [31] = test: Antimicrobial activity against Escherichia coli DH5[alpha] transformed with pAC-ges1 plasmid encoding Beta-lactamase GES-13 K104, N170 mutant in presence of at 2 ug/ml clavulanic acid by Etest method; format: functional
Escherichia coli [32] = test: Antimicrobial activity against Escherichia coli DH5[alpha] transformed with pAC-ges1 plasmid encoding Beta-lactamase GES-6 K104, S170 mutant in presence of at 2 ug/ml clavulanic acid by Etest method; format: functional

CC(C)(O/N=C(\C(=O)N[C@@H]1C(=O)N2C(C(=O)[O-])=C(C[n+]3ccccc3)CS[C@H]12)c1csc(N)n1)C(=O)O [CEFTAZIDIME]
Km [1]: 149 µM | kcat [1]: 9.3 s⁻¹ | Km [2]: 98.2 µM | kcat [2]: 0.21 s⁻¹ | kcat/Km [3]: 77000 M⁻¹ s⁻¹ | MIC (Escherichia coli [4]): 8 µg/mL (≈ 14.6 µM) | Km [5]: 69.2 µM | kcat [5]: 132 s⁻¹ | MIC (Escherichia coli [6]): 32 µg/mL (≈ 58.5 µM) | Km [7]: 229 µM | kcat [7]: 30.4 s⁻¹ | kcat/Km [8]: 130000 M⁻¹ s⁻¹ | MIC (Escherichia coli [9]): 0.5 µg/mL (≈ 0.915 µM) | MIC (Escherichia coli [10]): 0.75 µg/mL (≈ 1.37 µM) | kcat/Km [11]: 2000 M⁻¹ s⁻¹ | MIC (Escherichia coli [12]): > 256 µg/mL | MIC (Escherichia coli [13]): 4 µg/mL (≈ 7.32 µM) | kcat/Km [14]: 2000 M⁻¹ s⁻¹ | kcat/Km [15]: 63000 M⁻¹ s⁻¹ | kcat/Km [16]: 1.9e+06 M⁻¹ s⁻¹ | Km [17]: 135 µM | kcat [17]: 0.24 s⁻¹ | Km [18]: 137 µM | kcat [18]: 10.5 s⁻¹ | MIC (Escherichia coli [19]): 0.12 µg/mL (≈ 0.22 µM)

O=C(O)[C@H]1/C(=C/CO)O[C@@H]2CC(=O)N21 [CLAVULANIC ACID]
IC50 [20]: 0.09 µM | IC50 [21]: 0.1 µM | IC50 [22]: 1.7 µM | IC50 [23]: 0.08 µM | IC50 [24]: 0.5 µM | IC50 [25]: 0.8 µM

C[C@@H](O)[C@H]1C(=O)N2C(C(=O)O)=C(SCCNC=N)C[C@H]12 [IMIPENEM ANHYDROUS]
Km [1]: 3.92 µM | kcat [1]: 0.166 s⁻¹ | Km [2]: 0.87 µM | kcat [2]: 0.016 s⁻¹ | kcat/Km [3]: 5000 M⁻¹ s⁻¹ | MIC (Escherichia coli [4]): 0.25 µg/mL (≈ 0.835 µM) | MIC (Escherichia coli [6]): 0.25 µg/mL (≈ 0.835 µM) | Km [7]: 3.1 µM | kcat [7]: 0.009 s⁻¹ | kcat/Km [8]: 3000 M⁻¹ s⁻¹ | MIC (Escherichia coli [9]): 0.5 µg/mL (≈ 1.67 µM) | MIC (Escherichia coli [10]): 1.5 µg/mL (≈ 5.01 µM) | kcat/Km [11]: 20000 M⁻¹ s⁻¹ | MIC (Escherichia coli [12]): 0.125 µg/mL (≈ 0.418 µM) | MIC (Escherichia coli [13]): 0.5 µg/mL (≈ 1.67 µM) | kcat/Km [14]: 260000 M⁻¹ s⁻¹ | kcat/Km [15]: 42000 M⁻¹ s⁻¹ | Km [17]: 1.27 µM | kcat [17]: 0.332 s⁻¹ | Km [18]: 1.2 µM | kcat [18]: 0.006 s⁻¹ | MIC (Escherichia coli [19]): 0.064 µg/mL (≈ 0.214 µM)

C[C@@H](O)[C@H]1C(=O)N2C(C(=O)O)=C(S[C@@H]3CN[C@H](C(=O)N(C)C)C3)[C@H](C)[C@H]12 [MEROPENEM]
MIC (Escherichia coli [4]): 0.016 µg/mL (≈ 0.0417 µM) | MIC (Escherichia coli [6]): 0.023 µg/mL (≈ 0.06 µM) | MIC (Escherichia coli [9]): 0.032 µg/mL (≈ 0.0834 µM) | MIC (Escherichia coli [10]): 0.094 µg/mL (≈ 0.245 µM) | MIC (Escherichia coli [12]): 0.016 µg/mL (≈ 0.0417 µM) | MIC (Escherichia coli [13]): 0.047 µg/mL (≈ 0.123 µM) | MIC (Escherichia coli [19]): 0.008 µg/mL (≈ 0.0209 µM)

CC1(C)[C@H](C(=O)O)N2C(=O)C[C@H]2S1(=O)=O [SULBACTAM]
IC50 [20]: 0.3 µM | IC50 [21]: 1.5 µM | IC50 [22]: 8 µM | IC50 [23]: 0.5 µM | IC50 [24]: 4.5 µM

C[C@]1(Cn2ccnn2)[C@H](C(=O)O)N2C(=O)C[C@H]2S1(=O)=O [TAZOBACTAM]
IC50 [20]: 0.04 µM | IC50 [21]: 0.03 µM | IC50 [22]: 0.5 µM | IC50 [23]: 0.03 µM | IC50 [24]: 0.5 µM | IC50 [25]: 0.06 µM

CC1(C)S[C@@H]2[C@H](NC(=O)[C@H](C(=O)O)c3ccsc3)C(=O)N2[C@H]1C(=O)O [TICARCILLIN]
MIC (Escherichia coli [26]): 1.5 µg/mL | MIC (Escherichia coli [4]): > 256 µg/mL | MIC (Escherichia coli [27]): > 256 µg/mL | MIC (Escherichia coli [6]): > 256 µg/mL | MIC (Escherichia coli [28]): 16 µg/mL | MIC (Escherichia coli [9]): > 256 µg/mL | MIC (Escherichia coli [10]): > 256 µg/mL | MIC (Escherichia coli [29]): 6 µg/mL | MIC (Escherichia coli [12]): > 256 µg/mL | MIC (Escherichia coli [13]): > 256 µg/mL | MIC (Escherichia coli [30]): 4 µg/mL | MIC (Escherichia coli [19]): 4 µg/mL (≈ 10.4 µM) | MIC (Escherichia coli [31]): 8 µg/mL | MIC (Escherichia coli [32]): > 256 µg/mL
